{"source": "ChEMBL document CHEMBL1765085", "about": "“Cytotoxic and apoptosis-inducing activities of triterpene acids from Poria cocos” (J Nat Prod, 2011)", "key": {"DU-145": {"test_system": "DU-145", "experiment": "Cytotoxicity in human DU145 cells assessed as cell viability after 48 hrs by MTT assay", "format": "functional, cell-based", "conditions": "DU-145, 48 h", "how_it_was_run": "(§1)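 Growth conditions: RPMI 1640 for HL60, CRL1579, NIH:OVCAR-3, SK-BR-3, DU145 and PANC-1; D-MEM for A549; MEM for WI-38; all with 10% FBS and antibiotics, 37 °C, 5% CO2. Seeded at 3 × 10^3 cells/well (OVCAR-3 1 × 10^4), then treated 48 h with 10^-4 to 10^-6 M. MTT for 3 h, formazan dissolved in 0.04 M HCl/2-propanol, A570/630. IC50 (50% growth inhibition) from triplicates.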"}, "HL-60 [1]": {"test_system": "HL-60", "experiment": "Induction of mitochondrial signal transduction pathway-mediated apoptosis in human HL60 cells assessed as increase in cleaved caspase-3 level at 30 uM after 8 hrs by Western blot analysis", "format": "functional, cell-based", "how_it_was_run": "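HL60 cells (1 × 10^6) were pre-incubated 24 h, then given 30 μM for 8 or 24 h. Whole-cell lysates were run on 15% SDS-PAGE, transferred to PVDF and probed overnight at 4 °C for procaspase and cleaved caspase-3, with β-actin as loading control.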"}, "A549 [2]": {"test_system": "A549", "experiment": "Induction of apoptosis in human A549 cells assessed as viable cells at 30 uM after 24 hrs by AnnexinV/propidium iodide staining (Rvb =91.2%)", "format": "functional", "conditions": "A549, 24 h, read-out: Activity"}, "A549 [3]": {"test_system": "A549", "experiment": "Cytotoxicity in human A549 cells assessed as cell viability after 48 hrs by MTT assay", "format": "functional, cell-based", "conditions": "A549, 48 h", "how_it_was_run": "as §1"}, "A549 [4]": {"test_system": "A549", "experiment": "Induction of apoptosis in human A549 cells assessed as late apoptotic cells at 30 uM after 24 hrs by AnnexinV/propidium iodide staining (Rvb =1.1%)", "format": "functional"}, "A549 [5]": {"test_system": "A549", "experiment": "Induction of apoptosis in human A549 cells assessed as early apoptotic cells at 30 uM after 24 hrs by AnnexinV/propidium iodide staining (Rvb =4.3%)", "format": "functional"}, "A549 [6]": {"test_system": "A549", "experiment": "Induction of apoptosis in human A549 cells assessed as necrotic cells at 30 uM after 48 hrs by AnnexinV/propidium iodide staining (Rvb =3.4%)", "format": "functional"}, "A549 [7]": {"test_system": "A549", "experiment": "Cell cycle arrest in human A549 cells assessed as accumulation at sub-G1 phase at 30 uM after 24 hrs by flow cytometry (reference value: 3.1%)", "format": "functional", "how_it_was_run": "(§2)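 Cells seeded at 1 × 10^5 per sample for HL60 and 1.5 × 10^5 for A549, then exposed to 30 μM for 0, 24 or 48 h. After a PBS wash, DNA was stained with Nim-DAPI for 10 min at room temperature. Phase distribution was read by flow cytometry, with the sub-G1 (fragmented DNA) fraction taken as the apoptosis index. Values are means of three experiments.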"}, "A549 [8]": {"test_system": "A549", "experiment": "Induction of mitochondrial signal transduction pathway-mediated apoptosis in human A549 cells assessed as increase in cleaved caspase-3 level at 30 uM after 24 to 48 hrs by Western blot analysis"}, "A549 [9]": {"test_system": "A549", "experiment": "Cell cycle arrest in human A549 cells assessed as accumulation at S phase at 30 uM after 48 hrs by flow cytometry (reference value: 27.7%)", "format": "functional", "how_it_was_run": "as §2"}, "A549 [10]": {"test_system": "A549", "experiment": "Induction of mitochondrial signal transduction pathway-mediated apoptosis in human A549 cells assessed as increase in Bax level at 30 uM after 24 to 48 hrs by Western blot analysis", "format": "functional, cell-based", "how_it_was_run": "(§3)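 A549 cells (1.5 × 10^5) were pre-incubated 24 h, then given 30 μM for 24 or 48 h. Whole-cell lysates were run on 15% SDS-PAGE, transferred to PVDF and probed overnight at 4 °C for Bax, Bcl-2 and β-actin. The Bcl-2 band was quantified by densitometry relative to untreated cells, n = 3.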"}, "[11]": {"experiment": "Cytotoxicity in human CRL1579 cells assessed as cell viability after 48 hrs by MTT assay", "format": "functional, cell-based", "how_it_was_run": "as §1"}, "HL-60 [12]": {"test_system": "HL-60", "experiment": "Induction of apoptosis in human HL60 cells assessed as late apoptotic cells at 30 uM after 48 hrs by AnnexinV/propidium iodide staining (Rvb =3.3%)", "format": "functional"}, "HL-60 [13]": {"test_system": "HL-60", "experiment": "Induction of mitochondrial signal transduction pathway-mediated apoptosis in human HL60 cells assessed as increase in Bax level at 30 uM after 8 to 24 hrs by Western blot analysis", "conditions": "TDE = time-dependent effect"}, "A549 [14]": {"test_system": "A549", "experiment": "Cell cycle arrest in human A549 cells assessed as accumulation at G2/M phase at 30 uM after 48 hrs by flow cytometry (reference value: 4.9%)", "format": "functional", "how_it_was_run": "as §2"}, "[15]": {"experiment": "Cytotoxicity in human AZ-521 cells assessed as cell viability after 48 hrs by MTT assay", "format": "functional, cell-based", "conditions": "AZ-521, 48 h"}, "HL-60 [16]": {"test_system": "HL-60", "experiment": "Cell cycle arrest in human HL60 cells assessed as accumulation at S phase at 30 uM after 24 hrs by flow cytometry (reference value: 42.6%)", "format": "functional", "how_it_was_run": "as §2"}, "SK-BR-3": {"test_system": "SK-BR-3", "experiment": "Cytotoxicity in human SK-BR-3 cells assessed as cell viability after 48 hrs by MTT assay", "format": "functional, cell-based", "conditions": "SK-BR-3, 48 h", "how_it_was_run": "as §1"}, "A549 [17]": {"test_system": "A549", "experiment": "Cell cycle arrest in human A549 cells assessed as accumulation at Go/G1 phase at 30 uM after 24 hrs by flow cytometry (reference value: 64.3%)", "format": "functional", "how_it_was_run": "as §2"}, "HL-60 [18]": {"test_system": "HL-60", "experiment": "Induction of apoptosis in human HL60 cells assessed as accumulation at Go/G1 phase at 30 uM after 48 hrs by flow cytometry (reference value: 51.4%)", "format": "functional", "how_it_was_run": "as §2"}, "HL-60 [19]": {"test_system": "HL-60", "experiment": "Induction of mitochondrial signal transduction pathway-mediated apoptosis in human HL60 cells assessed as increase in cleaved caspase-8 level at 30 uM after 8 hrs by Western blot analysis", "format": "functional, cell-based", "how_it_was_run": "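HL60 cells (1 × 10^6) pre-incubated 24 h, then exposed to 30 μM final for 8 h. Whole-cell lysates in extraction buffer, resolved on 15% SDS-PAGE, blotted to PVDF, probed overnight at 4 °C with anti-caspase-8 or anti-caspase-9 primary antibodies, β-actin as loading reference. Procaspase loss and cleaved caspase bands read.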"}, "A549 [20]": {"test_system": "A549", "experiment": "Induction of mitochondrial signal transduction pathway-mediated apoptosis in human A549 cells assessed as decrease in Bcl-2 level at 30 uM after 24 to 48 hrs by Western blot analysis", "format": "functional, cell-based", "how_it_was_run": "as §3"}, "HL-60 [21]": {"test_system": "HL-60", "experiment": "Cell cycle arrest in human HL60 cells assessed as accumulation at G2/M phase at 30 uM after 24 hrs by flow cytometry (reference value: 6.0%)", "format": "functional", "how_it_was_run": "as §2"}, "HL-60 [22]": {"test_system": "HL-60", "experiment": "Induction of apoptosis in human HL60 cells assessed as viable cells at 30 uM after 48 hrs by AnnexinV/propidium iodide staining (Rvb =85.6%)", "format": "functional", "conditions": "HL-60, 48 h, read-out: Activity"}, "HL-60 [23]": {"test_system": "HL-60", "experiment": "Induction of apoptosis in human HL60 cells assessed as early apoptotic cells at 30 uM after 48 hrs by AnnexinV/propidium iodide staining (Rvb =7.6%)"}, "HL-60 [24]": {"test_system": "HL-60", "experiment": "Cytotoxicity in human HL60 cells assessed as cell viability after 48 hrs by MTT assay", "format": "functional, cell-based", "conditions": "HL-60, 48 h", "how_it_was_run": "as §1"}, "HL-60 [25]": {"test_system": "HL-60", "experiment": "Cell cycle arrest in human HL60 cells assessed as accumulation at G2/M phase at 30 uM after 48 hrs by flow cytometry (reference value: 6.0%)", "format": "functional", "how_it_was_run": "as §2"}, "A549 [26]": {"test_system": "A549", "experiment": "Cell cycle arrest in human A549 cells assessed as accumulation at G2/M phase at 30 uM after 24 hrs by flow cytometry (reference value: 4.9%)", "format": "functional", "how_it_was_run": "as §2"}}, "note": "The source made the active and inactive calls. No cut-off for these calls is given here.", "data": [{"smiles": "C=C(CC[C@@H](CO)[C@H]1[C@H](O)C[C@@]2(C)C3=CC[C@@H](C(=C)C)[C@](C)(CCCO)C3=CC[C@]12C)C(C)C", "note": "[PORICOTRIOL A]", "values": [{"measurement": "IC50", "setting": "DU-145", "value": 14.5, "unit": "µM"}, {"measurement": "Activity", "setting": "HL-60 [1]", "value": "Active"}, {"measurement": "viability at 30 µM", "setting": "A549 [2]", "value": 89.2, "unit": "%"}, {"measurement": "IC50", "setting": "A549 [3]", "value": 4.2, "unit": "µM"}, {"measurement": "Activity", "setting": "A549 [4]", "value": 2.9, "unit": "%"}, {"measurement": "Activity", "setting": "A549 [5]", "value": 3.5, "unit": "%"}, {"measurement": "Activity", "setting": "A549 [6]", "value": 6.3, "unit": "%"}, {"measurement": "Activity", "setting": "A549 [7]", "value": 7.5, "unit": "%"}, {"measurement": "Activity", "setting": "A549 [8]", "value": "inactive"}, {"measurement": "Activity", "setting": "A549 [9]", "value": 6, "unit": "%"}, {"measurement": "Activity", "setting": "A549 [10]", "value": "inactive"}, {"measurement": "IC50", "setting": "[11]", "value": 5.5, "unit": "µM"}, {"measurement": "Activity", "setting": "HL-60 [12]", "value": 30.4, "unit": "%"}, {"measurement": "Activity", "setting": "HL-60 [13]", "value": "tde"}, {"measurement": "Activity", "setting": "A549 [14]", "value": 3.6, "unit": "%"}, {"measurement": "IC50", "setting": "[15]", "value": 1.4, "unit": "µM"}, {"measurement": "Activity", "setting": "HL-60 [16]", "value": 28.9, "unit": "%"}, {"measurement": "IC50", "setting": "SK-BR-3", "value": 1.2, "unit": "µM"}, {"measurement": "Activity", "setting": "A549 [17]", "value": 77.2, "unit": "%"}, {"measurement": "Activity", "setting": "HL-60 [18]", "value": 58.6, "unit": "%"}, {"measurement": "Activity", "setting": "HL-60 [19]", "value": "Active"}, {"measurement": "Activity", "setting": "A549 [20]", "value": "Active"}, {"measurement": "Activity", "setting": "HL-60 [21]", "value": 8.8, "unit": "%"}, {"measurement": "viability at 30 µM", "setting": "HL-60 [22]", "value": 14.7, "unit": "%"}, {"measurement": "Activity", "setting": "HL-60 [23]", "value": 52.5, "unit": "%"}, {"measurement": "IC50", "setting": "HL-60 [24]", "value": 1.9, "unit": "µM"}, {"measurement": "Activity", "setting": "HL-60 [25]", "value": 10.9, "unit": "%"}, {"measurement": "Activity", "setting": "A549 [26]", "value": 7.5, "unit": "%"}]}]}
